ChEMBL document CHEMBL1671686, “Carbapenem-resistant KPC-2-producing Escherichia coli in a Tel Aviv Medical Center, 2005 to 2008” (2010)
≈ marks a conversion by molar mass, not a printed value.

Key:
Assay type in all cases: functional
[1] = system: Escherichia coli; assay: Antimicrobial activity against Escherichia coli isolate 540 expressing beta-lactamase KPC2, TEM and PFGE cluster 4 isolated from synovial fluid of patient by agar dilution method
How it was run: (§1)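 Clinical carbapenem-resistant E. coli isolates from the hospital, February 2005 to October 2008. Carbapenem MICs were determined by agar dilution following CLSI protocols.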

[2] = system: Escherichia coli; assay: Antimicrobial activity against Escherichia coli isolate 1679 expressing beta-lactamase KPC2, SHV-12, TEM and PFGE cluster 6 isolated from peritoneal fluid of patient by agar dilution method; how it was run: as §1
[3] = system: Escherichia coli; assay: Antimicrobial activity against Escherichia coli isolate 360 expressing beta-lactamase KPC2, CTX-M-15, OXA-9, TEM and PFGE cluster 1 isolated from urine of patient by agar dilution method; conditions: isolate 360, Urine
How it was run: (§2)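 Clinical carbapenem-resistant E. coli isolates collected Feb 2005–Oct 2008. Carbapenem MICs determined by agar dilution following CLSI protocols.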

[4] = system: Escherichia coli; assay: Antimicrobial activity against Escherichia coli isolate 544 expressing beta-lactamase KPC2, TEM and PFGE cluster 4 isolated from abscess of patient by agar dilution method; how it was run: as §1
[5] = system: Escherichia coli; assay: Antimicrobial activity against Escherichia coli isolate 360T expressing beta-lactamase KPC2, OXA-9 and PFGE cluster 1 isolated from urine of patient by agar dilution method
How it was run: (§3)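 Transformant strains. Plasmids purified from the clinical isolates were electroporated into E. coli DH10B. Transformants were selected on LB agar with 100 μg/ml ampicillin, and colonies were PCR-screened for blaKPC before susceptibility testing.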

[6] = system: Escherichia coli; assay: Antimicrobial activity against Escherichia coli isolate 547T expressing beta-lactamase KPC2 and PFGE cluster 4 isolated from blood of patient by agar dilution method; how it was run: as §3
[7] = system: Escherichia coli; assay: Antimicrobial activity against Escherichia coli isolate 329T expressing beta-lactamase KPC2 and PFGE cluster 2 isolated from blood of patient by agar dilution method; how it was run: as §3
[8] = system: Escherichia coli; assay: Antimicrobial activity against Escherichia coli isolate 1679T expressing beta-lactamase KPC2, TEM and PFGE cluster 6 isolated from peritoneal fluid of patient by agar dilution method; how it was run: as §3
[9] = system: Escherichia coli; assay: Antimicrobial activity against Escherichia coli isolate 386 expressing beta-lactamase KPC2, CTX-M-15, OXA-9, TEM and PFGE cluster 1 isolated from wound of patient by agar dilution method; how it was run: as §2
[10] = system: Escherichia coli; assay: Antimicrobial activity against Escherichia coli isolate 543T expressing beta-lactamase KPC2 and PFGE cluster 4 isolated from synovial fluid of patient by agar dilution method; how it was run: as §3
[11] = system: Escherichia coli; assay: Antimicrobial activity against Escherichia coli isolate 339T expressing beta-lactamase KPC2 and PFGE cluster 5 isolated from peritoneal fluid of patient by agar dilution method; how it was run: as §3
[12] = system: Escherichia coli; assay: Antimicrobial activity against Escherichia coli DH10B by Etest; conditions: K-12 DH10B
[13] = system: Escherichia coli; assay: Antimicrobial activity against Escherichia coli isolate 547 expressing beta-lactamase KPC2, TEM and PFGE cluster 4 isolated from blood of patient by agar dilution method; how it was run: as §2
[14] = system: Escherichia coli; assay: Antimicrobial activity against Escherichia coli isolate 386T expressing beta-lactamase KPC2, OXA-9 and PFGE cluster 1 isolated from wound of patient by agar dilution method; how it was run: as §3
[15] = system: Escherichia coli; assay: Antimicrobial activity against Escherichia coli isolate 329 expressing beta-lactamase KPC2, CTX-M-2, TEM and PFGE cluster 2 isolated from blood of patient by agar dilution method; how it was run: as §1
[16] = system: Escherichia coli; assay: Antimicrobial activity against Escherichia coli isolate 157 expressing beta-lactamase KPC2, CTX-M-15, TEM and PFGE cluster 3 isolated from urine of patient by agar dilution method; conditions: isolate 157, Urine; how it was run: as §2
[17] = system: Escherichia coli; assay: Antimicrobial activity against Escherichia coli isolate 339 expressing beta-lactamase KPC2, TEM and PFGE cluster 5 isolated from peritoneal fluid of patient by agar dilution method; how it was run: as §1
[18] = system: Escherichia coli; assay: Antimicrobial activity against Escherichia coli isolate 157T expressing beta-lactamase KPC2 and PFGE cluster 3 isolated from urine of patient by agar dilution method; how it was run: as §3
[19] = system: Escherichia coli; assay: Antimicrobial activity against Escherichia coli DH10B by vitek-2 method; conditions: K-12 DH10B
How it was run: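 Plasmid-free recipient E. coli DH10B, used as the host for electroporation transformants, was tested for susceptibility on the automated Vitek-2 system.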

[20] = system: Escherichia coli; assay: Antimicrobial activity against Escherichia coli isolate 540 expressing beta-lactamase KPC2, TEM and PFGE cluster 4 isolated from synovial fluid of patient by vitek-2 method
[21] = system: Escherichia coli; assay: Antimicrobial activity against Escherichia coli isolate 339T expressing beta-lactamase KPC2 and PFGE cluster 5 isolated from peritoneal fluid of patient by vitek-2 method
[22] = system: Escherichia coli; assay: Antimicrobial activity against Escherichia coli isolate 544 expressing beta-lactamase KPC2, TEM and PFGE cluster 4 isolated from abscess of patient by vitek-2 method
[23] = system: Escherichia coli; assay: Antimicrobial activity against Escherichia coli isolate 547 expressing beta-lactamase KPC2, TEM and PFGE cluster 4 isolated from blood of patient by vitek-2 method
[24] = system: Escherichia coli; assay: Antimicrobial activity against Escherichia coli isolate 1679 expressing beta-lactamase KPC2, SHV-12, TEM and PFGE cluster 6 isolated from peritoneal fluid of patient by vitek-2 method
[25] = system: Escherichia coli; assay: Antimicrobial activity against Escherichia coli isolate 157T expressing beta-lactamase KPC2 and PFGE cluster 3 isolated from urine of patient by vitek-2 method
[26] = system: Escherichia coli; assay: Antimicrobial activity against Escherichia coli isolate 360T expressing beta-lactamase KPC2, OXA-9 and PFGE cluster 1 isolated from urine of patient by vitek-2 method
[27] = system: Escherichia coli; assay: Antimicrobial activity against Escherichia coli isolate 386T expressing beta-lactamase KPC2, OXA-9 and PFGE cluster 1 isolated from wound of patient by vitek-2 method
[28] = system: Escherichia coli; assay: Antimicrobial activity against Escherichia coli isolate 329 expressing beta-lactamase KPC2, CTX-M-2, TEM and PFGE cluster 2 isolated from blood of patient by vitek-2 method
[29] = system: Escherichia coli; assay: Antimicrobial activity against Escherichia coli isolate 543 expressing beta-lactamase KPC2, CTX-M-15, TEM and PFGE cluster 4 isolated from synovial fluid of patient by vitek-2 method
[30] = system: Escherichia coli; assay: Antimicrobial activity against Escherichia coli isolate 1679T expressing beta-lactamase KPC2, TEM and PFGE cluster 6 isolated from peritoneal fluid of patient by vitek-2 method
[31] = system: Escherichia coli; assay: Antimicrobial activity against Escherichia coli isolate 157 expressing beta-lactamase KPC2, CTX-M-15, TEM and PFGE cluster 3 isolated from urine of patient by vitek-2 method; conditions: isolate 157, Urine
[32] = system: Escherichia coli; assay: Antimicrobial activity against Escherichia coli isolate 547T expressing beta-lactamase KPC2 and PFGE cluster 4 isolated from blood of patient by vitek-2 method
[33] = system: Escherichia coli; assay: Antimicrobial activity against Escherichia coli isolate 386 expressing beta-lactamase KPC2, CTX-M-15, OXA-9, TEM and PFGE cluster 1 isolated from wound of patient by vitek-2 method
[34] = system: Escherichia coli; assay: Antimicrobial activity against Escherichia coli isolate 360 expressing beta-lactamase KPC2, CTX-M-15, OXA-9, TEM and PFGE cluster 1 isolated from urine of patient by vitek-2 method; conditions: isolate 360, Urine
[35] = system: Escherichia coli; assay: Antimicrobial activity against Escherichia coli isolate 339 expressing beta-lactamase KPC2, TEM and PFGE cluster 5 isolated from peritoneal fluid of patient by vitek-2 method
[36] = system: Escherichia coli; assay: Antimicrobial activity against Escherichia coli isolate 329T expressing beta-lactamase KPC2 and PFGE cluster 2 isolated from blood of patient by vitek-2 method
[37] = system: Escherichia coli; assay: Antimicrobial activity against Escherichia coli isolate 543T expressing beta-lactamase KPC2 and PFGE cluster 4 isolated from synovial fluid of patient by vitek-2 method

For `C[C@@H](O)[C@H]1C(=O)N2C(C(=O)O)=C(SCCNC=N)C[C@H]12` [IMIPENEM ANHYDROUS], the MIC [1] was 4 µg/mL (≈ 13.4 µM), the MIC [2] was 8 µg/mL (≈ 26.7 µM) and the MIC [3] was 4 µg/mL (≈ 13.4 µM). For the same compound, the MIC [4] was 4 µg/mL (≈ 13.4 µM), the MIC [5] was 1 µg/mL (≈ 3.34 µM) and the MIC [6] was 1 µg/mL (≈ 3.34 µM). It also gave an MIC [7] of 2 µg/mL (≈ 6.68 µM), an MIC [8] of 1 µg/mL (≈ 3.34 µM) and an MIC [9] of 1 µg/mL (≈ 3.34 µM). The MIC [10] was 2 µg/mL (≈ 6.68 µM), the MIC [11] was 2 µg/mL (≈ 6.68 µM) and the MIC [12] was 0.25 µg/mL (≈ 0.835 µM). The MIC [13] was 4 µg/mL (≈ 13.4 µM), the MIC [14] was 1 µg/mL (≈ 3.34 µM) and the MIC [15] was 8 µg/mL (≈ 26.7 µM). The MIC [16] was 8 µg/mL (≈ 26.7 µM), the MIC [17] was 2 µg/mL (≈ 6.68 µM) and the MIC [18] was 2 µg/mL (≈ 6.68 µM).
`CO/N=C(\C(=O)N[C@@H]1C(=O)N2C(C(=O)[O-])=C(C[N+]3(C)CCCC3)CS[C@H]12)c1csc(N)n1` showed an MIC [19] of 0.125 µg/mL (≈ 0.26 µM).
With `CO/N=C(\C(=O)N[C@@H]1C(=O)N2C(C(=O)O)=C(CSc3nc(=O)c(O)nn3C)CS[C@H]12)c1csc(N)n1` [CEFTRIAXONE] the MIC [20] was > 64 µg/mL, the MIC [21] was 8 µg/mL (≈ 14.4 µM) and the MIC [22] was 32 µg/mL (≈ 57.7 µM). For the same compound, the MIC [23] was > 64 µg/mL, the MIC [24] was 32 µg/mL (≈ 57.7 µM) and the MIC [19] was < 0.25 µg/mL. The MIC [25] was > 64 µg/mL, the MIC [26] was 8 µg/mL (≈ 14.4 µM) and the MIC [27] was 8 µg/mL (≈ 14.4 µM). For the same compound, the MIC [28] was > 64 µg/mL, the MIC [29] was > 64 µg/mL and the MIC [30] was 8 µg/mL (≈ 14.4 µM). The MIC [31] was > 64 µg/mL, the MIC [32] was 8 µg/mL (≈ 14.4 µM) and the MIC [33] was > 64 µg/mL. The MIC [34] was > 64 µg/mL, the MIC [35] was > 64 µg/mL and the MIC [36] was 16 µg/mL (≈ 28.9 µM). It also gave an MIC [37] of 16 µg/mL (≈ 28.9 µM).
`C[C@@H](O)[C@H]1C(=O)N2C(C(=O)O)=C(S[C@@H]3CN[C@H](C(=O)N(C)C)C3)[C@H](C)[C@H]12` [MEROPENEM] gave an MIC [1] of 4 µg/mL (≈ 10.4 µM), an MIC [2] of 16 µg/mL (≈ 41.7 µM) and an MIC [3] of 4 µg/mL (≈ 10.4 µM). It also gave an MIC [4] of 4 µg/mL (≈ 10.4 µM), an MIC [5] of 1 µg/mL (≈ 2.61 µM) and an MIC [6] of 0.5 µg/mL (≈ 1.3 µM). For the same compound, the MIC [7] was 1 µg/mL (≈ 2.61 µM), the MIC [8] was 0.5 µg/mL (≈ 1.3 µM) and the MIC [9] was 1 µg/mL (≈ 2.61 µM). It also gave an MIC [10] of 0.5 µg/mL (≈ 1.3 µM), an MIC [11] of 1 µg/mL (≈ 2.61 µM) and an MIC [12] of 0.25 µg/mL (≈ 0.652 µM). It also gave an MIC [13] of 4 µg/mL (≈ 10.4 µM), an MIC [14] of 0.25 µg/mL (≈ 0.652 µM) and an MIC [15] of 8 µg/mL (≈ 20.9 µM). For the same compound, the MIC [16] was 4 µg/mL (≈ 10.4 µM), the MIC [17] was 2 µg/mL (≈ 5.22 µM) and the MIC [18] was 1 µg/mL (≈ 2.61 µM).
With `C[C@H]1[C@H](NC(=O)/C(=N\OC(C)(C)C(=O)O)c2csc(N)n2)C(=O)N1S(=O)(=O)O` [AZTREONAM] the MIC [19] was < 1 µg/mL.
